Data as given in ChEMBL document CHEMBL5214977, “Discovery and Optimization of Quinoline Analogues as Novel Potent Antivirals against Enterovirus D68” (J Med Chem, 2022).
The source made the active and inactive calls. The rule behind the calls is not given here.

Assays:
[1] = test system: enterovirus D68; assay: Antiviral activity against Enterovirus D68 infected in human RD cells assessed as inhibition of viral replication at 2 uM treated for 14 hrs by qRT-PCR analysis; assay type: functional, organism-based
Method in brief: (§1)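 RD cells grown for 24 h were infected at 0 h with EV-D68 (MOI 0.01), and virus was washed off at 1 hpi. Compound at 2 μM or DMSO was added over set windows (0–1 h, after 1 hpi, or 0–14 h). Supernatants were collected at 14 hpi. Viral RNA copies were measured by qRT-PCR against a copy-number standard curve. Values are mean ± SD.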

[2] = test system: enterovirus D68; assay: Antiviral activity against Enterovirus D68 infected in human RD cells assessed as inhibition of viral replication at 1 uM incubated for 1.5 hrs by crystal violet staining based plaque formation assay; assay type: functional, organism-based
Method in brief: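 Overnight RD monolayers received serially diluted virus stock plus compound for 1.5 h. Supernatant was removed and cells were overlaid with 2× DMEM containing 2% low-melting agarose. At 72 hpi cells were fixed with 4% paraformaldehyde for 4 h at room temperature and stained with 1% crystal violet to count plaques.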

[3] = test system: enterovirus D68; assay: Antiviral activity against Enterovirus D68 infected in human RD cells assessed as inhibition of VP1 expression level incubated for 12 hrs by Hoechst 33342 staining based immunofluorescence assay; assay type: functional, organism-based; settings: dose 0.1-10 µM, DDE = dose-dependent effect
Method in brief: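 RD cells were infected with EV-D68 at MOI 1 together with compound for 12 h. Cells were fixed in 4% formaldehyde for 30 min and permeabilized in 0.1% Triton X-100 for 30 min, then blocked with 5% bovine serum. Staining used rabbit anti-VP1 with an Alexa-546 secondary and 1 μM Hoechst33342 nuclear stain, imaged by fluorescence microscopy.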

[4] = test system: enterovirus D68; assay: Antiviral activity against Enterovirus D68 infected in human RD cells assessed as reduction in thermal inactivation of virus at 55 degreeC at 12.5 uM incubated for 72 hrs by TCID50 assay; assay type: functional, organism-based
Method in brief: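 Compound at 12.5 μM or DMSO was incubated with EV-D68 (2 × 10^6 PFU/ml) at 33 °C for 30 min. The mixture was heated for 2 min at temperatures between 37 and 59 °C, then cooled to 4 °C. Residual titre was measured by TCID50 on RD cells: 10-fold virus dilutions, CPE scored after 72 h, Reed–Muench calculation.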

[5] = test system: enterovirus D68; assay: Antiviral activity against Enterovirus D68 infected in human RD cells assessed as inhibition of VP1 expression level incubated for 1.5 hrs by Western blot analysis; assay type: functional, organism-based; settings: dose 0.1-10 µM, DDE = dose-dependent effect
Method in brief: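 RD cells (8.0 × 10^4 per well) were grown for 24 h, then infected with EV-D68 at MOI 0.01 for 1.5 h with gradient-diluted compound or DMSO. Lysates were made at 12 hpi in RIPA buffer and run on 10% SDS-PAGE. Blots were probed with anti-EV-D68 VP1 and anti-tubulin antibodies, with HRP secondary and ECL detection.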

[6] = test system: enterovirus D68; assay: Antiviral activity against Enterovirus D68 infected in human RD cells assessed as inhibition of viral replication at 2 uM treated for 1 hr by qRT-PCR analysis; assay type: functional, organism-based; method in brief: as §1
[7] = test system: enterovirus D68; assay: Antiviral activity against Enterovirus-D68 fermon infected in human RD cells assessed as reduction in virus induced cytopathic effect by measuring ATP level incubated for 72 hrs by cell titer-glo luminescent cell viability assay; assay type: functional, organism-based; settings: Enterovirus D
Method in brief: (§2)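 RD cells seeded at 1.5 × 10^4/well and grown 24 h, then given 100 TCID50 virus plus compound in 3-fold dilutions (0.01–200 μM). DMSO control. Incubated 37 °C for 72 h; ATP read by CellTiter-Glo luminescence and normalized to uninfected and infected controls. EC50 is the concentration giving 50% CPE reduction. Strains: STL-2014-12, US/KY/14-18953, US/MO/14-18947, Fermon.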

[8] = test system: enterovirus D68; assay: Antiviral activity against Enterovirus-D68 US/MO/14-18947 infected in human RD cells assessed as reduction in virus induced cytopathic effect by measuring ATP level incubated for 72 hrs by cell titer-glo luminescent cell viability assay; assay type: functional, organism-based; settings: Enterovirus D, US/MO/14-18947, RD; method in brief: as §2
[9] = Selectivity index, ratio of CC50 for human RD cells to EC50 for Enterovirus-D68 US/KY/14-18953 infected in human RD cells; assay type: toxicity, cell-based; settings: read-out: Ratio CC50/EC50
Method in brief: (§3)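 EC50 came from a CPE reduction assay. RD cells (1.5 × 10^4 per well, grown 24 h) were infected with 100 TCID50 of the named strain and given 3-fold dilutions from 0.01 to 200 μM. After 72 h at 37 °C, ATP was read by CellTiter-Glo and normalized to infected and uninfected controls. CC50 came from uninfected cells under the same dilutions, 72 h and ATP readout. SI = CC50/EC50.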

[10] = test system: enterovirus D68; assay: Antiviral activity against Enterovirus-D68 STL-2014-12 infected in human RD cells assessed as reduction in virus induced cytopathic effect by measuring ATP level incubated for 72 hrs by cell titer-glo luminescent cell viability assay; assay type: functional, organism-based; method in brief: as §2
[11] = Selectivity index, ratio of CC50 for human RD cells to EC50 for Enterovirus-D68 STL-2014-12 infected in human RD cells to; assay type: toxicity, cell-based; method in brief: as §3
[12] = test system: RD; assay: Cytotoxicity against human RD cells assessed as inhibition of cell viability by measuring ATP level incubated for 72 hrs by cell titer-glo luminescent cell viability assay; assay type: functional
Method in brief: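 Uninfected RD cells seeded at 1.5 × 10^4/well and grown 24 h, then exposed to compound in 3-fold dilutions (0.01–200 μM), with DMSO as cell control. ATP read by CellTiter-Glo luminescence after 72 h; CC50 is the 50% cytotoxic concentration.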

[13] = test system: enterovirus D68; assay: Antiviral activity against Enterovirus-D68 infected in human HeLa cells assessed as reduction in virus induced cytopathic effect incubated for […] by plaque reduction assay; assay type: functional, organism-based; settings: Enterovirus D
[14] = Selectivity index, ratio of CC50 for human RD cells to EC50 for Enterovirus-D68 fermon infected in human RD cells; assay type: toxicity, cell-based; settings: read-out: Ratio CC50/EC50; method in brief: as §3
[15] = test system: enterovirus D68; assay: Antiviral activity against Enterovirus-D68 US/KY/14-18953 infected in human RD cells assessed as reduction in virus induced cytopathic effect by measuring ATP level incubated for 72 hrs by cell titer-glo luminescent cell viability assay; assay type: functional, organism-based; settings: Enterovirus D, US/KY/14-18953, RD; method in brief: as §2
[16] = Selectivity index, ratio of CC50 for human RD cells to EC50 for Enterovirus-D68 US/MO/14-18947 infected in human RD cells; assay type: toxicity, cell-based; settings: read-out: Ratio CC50/EC50; method in brief: as §3
[17] = Tmax in Sprague-Dawley rat at 5 mg/kg, po measured upto 24 hrs by LC-MS/MS analysis; assay type: ADME, organism-based; settings: in vivo
Method in brief: (§4)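 Male SD rats (6–9 or 6–8 weeks old, n = 3 per route) received a single 1 mg/kg iv or 5 mg/kg po dose. The vehicle was 5% DMSO/5% Solutol HS-15/90% water or 5% DMSO/95% HP-β-CD in water. Jugular blood was drawn into heparin at 0.083 (iv only), 0.25, 0.5, 1, 2, 4, 6 and 24 h. Plasma was analysed by LC-MS/MS. Values are mean ± SD.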

[18] = C0 in Sprague-Dawley rat at 1 mg/kg, iv measured upto 24 hrs by LC-MS/MS analysis; assay type: ADME, organism-based; settings: in vivo; method in brief: as §4
[19] = Oral bioavailability in Sprague-Dawley rat at 5 mg/kg measured upto 24 hrs by LC-MS/MS analysis; assay type: ADME, organism-based; settings: in vivo; method in brief: as §4
[20] = Cmax in Sprague-Dawley rat at 5 mg/kg, po measured upto 24 hrs by LC-MS/MS analysis; assay type: ADME, organism-based; parameters: dose 5 mg/kg, time < 24 hrs, route po; settings: in vivo; method in brief: as §4
[21] = AUC (0 to infinity) in Sprague-Dawley rat at 5 mg/kg, po measured upto 24 hrs by LC-MS/MS analysis; assay type: ADME, organism-based; parameters: time < 24 hrs, dose 5 mg/kg, route po; settings: in vivo; method in brief: as §4
[22] = AUC(0 to t) in Sprague-Dawley rat at 1 mg/kg, iv measured upto 24 hrs by LC-MS/MS analysis; assay type: ADME, organism-based; parameters: dose 1 mg/kg, time < 24 hrs, route iv; settings: in vivo; method in brief: as §4
[23] = AUC (0 to infinity) in Sprague-Dawley rat at 1 mg/kg, iv measured upto 24 hrs by LC-MS/MS analysis; assay type: ADME, organism-based; parameters: dose 1 mg/kg, time < 24 hrs, route iv; settings: in vivo; method in brief: as §4
[24] = Half life in Sprague-Dawley rat at 5 mg/kg, po measured upto 24 hrs by LC-MS/MS analysis; assay type: ADME, organism-based; settings: in vivo; method in brief: as §4
[25] = AUC (0 to t) in Sprague-Dawley rat at 5 mg/kg, po measured upto 24 hrs by LC-MS/MS analysis; assay type: ADME, organism-based; parameters: dose 5 mg/kg, time < 24 hrs, route po; settings: in vivo; method in brief: as §4
[26] = Half life in Sprague-Dawley rat at 1 mg/kg, iv measured upto 24 hrs by LC-MS/MS analysis; assay type: ADME, organism-based; settings: in vivo; method in brief: as §4
[27] = Metabolic stability in human liver microsomes assessed as half life at 1 uM incubated upto 60 mins in presence of NADPH by LC-MS/MS analysis; assay type: ADME, Microsome; settings: 1 h
Method in brief: (§5)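 Test compound at 1 μM final was incubated at 37 °C with 0.5 mg/mL liver microsomal protein and 1 mM NADPH, alongside a no-NADPH control. Samples were quenched at 0, 5, 15, 30 and 60 min into solution containing verapamil internal standard, then centrifuged and analysed by LC-MS/MS. t1/2 and intrinsic clearance were derived from the extent of metabolism.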

[28] = test system: enterovirus D68; assay: Antiviral activity against Enterovirus D68 infected in human RD cells assessed as increase in viral RNA release temperature at 10 ug/ml incubated for 15 mins by particle release thermal stability assay (reference value: 52 degree C); assay type: functional; settings: dose 10 µg/ml, 0.25 h
[29] = Metabolic stability in rat liver microsomes assessed as half life at 1 uM incubated upto 60 mins in presence of NADPH by LC-MS/MS analysis; assay type: ADME, Microsome; settings: 1 h; method in brief: as §5
[30] = Metabolic stability in Beagle dog liver microsomes assessed as half life at 1 uM incubated upto 60 mins in presence of NADPH by LC-MS/MS analysis; assay type: ADME, Canis lupus familiaris, Microsome; settings: 1 h; method in brief: as §5
[31] = Enterovirus D, STL-2014-12, RD, 72 h

| SMILES | Activity [4] | EC50 [7] [nM] | EC50 [8] [nM] | selectivity ratio [9] | EC50 [10, 31] [nM] | CC50 [12] [nM] | selectivity ratio [14] | EC50 [15] [nM] | selectivity ratio [16] | Tmax [17] [h] | C0 [18] [ng/mL] | F [19] [%] | Cmax [20] [ng/mL] | Ratio CC50/EC50 [11] | AUC [21] [ng·h/mL] | AUCt [22] [ng·h/mL] | AUC [23] [ng·h/mL] | t1/2 [24] [h] | AUC [25] [ng·h/mL] | t1/2 [26] [h] | further results |
| --- | --- | --- | --- | --- | --- | --- | --- | --- | --- | --- | --- | --- | --- | --- | --- | --- | --- | --- | --- | --- | --- |
| Nc1ccc(-c2ccc3ncc(-c4noc(C(F)(F)F)n4)cc3c2)cc1 [listing 1 of 2 here] | Active |  |  |  |  |  |  |  |  |  |  |  |  |  |  |  |  |  |  |  | Activity [1]: Active; Activity [2]: Active; Activity [3]: Dde; Activity [5]: Dde; Activity [6]: Active |
| Cc1cc(CCCOc2c(C)cc(-c3noc(C(F)(F)F)n3)cc2C)on1 [PLECONARIL] | Active | 300 | 640 | > 417 | 400 | > 200000 | > 333 | 240 | > 156 |  |  |  |  |  |  |  |  |  |  |  | selectivity ratio ([11]; RD cells, read-out: Ratio CC50/EC50): > 250; EC50 [13]: 430 nM |
| CCc1nc(-c2cnc3ccc(-c4ccc(N)cc4)cc3c2)no1.Cl |  | 60 | 70 | > 159 |  |  | > 185 | 70 | > 159 | 0.417 | 1370 | 6.8 | 36.1 | > 139 | 53.8 | 157 | 158 | 1.06 | 49.5 | 0.309 | EC50 ([10]; rd): 80 nM |
| Nc1ccc(-c2ccc3ncc(-c4noc(C(F)(F)F)n4)cc3c2)cc1 [listing 2 of 2 here] |  |  |  |  | 50 | > 2500 |  |  |  | 1 | 637 | 23.9 | 108 | > 50 | 320 | 253 | 268 | 1.21 | 307 | 1.92 | t1/2 [27]: 2.47 h; T [28]: 55 °C; t1/2 [29]: 0.683 h; t1/2 [30]: 0.288 h |
